Screening results as filed in PubChem BioAssay.
An excerpt weighted towards active compounds, which were near 5.9% of everything screened.
Cav3 T inh: blocks human Cav3.2 T-type calcium channel | O95180 | Cav3.2-expressing cells, Fluo-4 calcium fluorescence FDSS; hits give low values | B-score at 10 µM | 100,000 compounds, 4% hits | AID 449739;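 active = single-dose well whose peak fluorescence ratio is a statistical outlier from its plate by either plate-standardised score or position-corrected B-score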
Pyk2 oligo antag: antagonists of human Pyk2 oligomerization; Q293 cells, Pyk2 FERM NanoBiT luminescence; hits give low values; z-score (the deposit names both 25 µM and 10 µM); 99,000 compounds, 0.83% hits; AID 1347419;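 active = Z-score of -3 or lower, scaled per plate to the spread of control and sample wells; inactive = z-score above -3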;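 note: negative z-score means lost luminescence so less FERM oligomerization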
Target sequence (Q14289 whole entry, looked up): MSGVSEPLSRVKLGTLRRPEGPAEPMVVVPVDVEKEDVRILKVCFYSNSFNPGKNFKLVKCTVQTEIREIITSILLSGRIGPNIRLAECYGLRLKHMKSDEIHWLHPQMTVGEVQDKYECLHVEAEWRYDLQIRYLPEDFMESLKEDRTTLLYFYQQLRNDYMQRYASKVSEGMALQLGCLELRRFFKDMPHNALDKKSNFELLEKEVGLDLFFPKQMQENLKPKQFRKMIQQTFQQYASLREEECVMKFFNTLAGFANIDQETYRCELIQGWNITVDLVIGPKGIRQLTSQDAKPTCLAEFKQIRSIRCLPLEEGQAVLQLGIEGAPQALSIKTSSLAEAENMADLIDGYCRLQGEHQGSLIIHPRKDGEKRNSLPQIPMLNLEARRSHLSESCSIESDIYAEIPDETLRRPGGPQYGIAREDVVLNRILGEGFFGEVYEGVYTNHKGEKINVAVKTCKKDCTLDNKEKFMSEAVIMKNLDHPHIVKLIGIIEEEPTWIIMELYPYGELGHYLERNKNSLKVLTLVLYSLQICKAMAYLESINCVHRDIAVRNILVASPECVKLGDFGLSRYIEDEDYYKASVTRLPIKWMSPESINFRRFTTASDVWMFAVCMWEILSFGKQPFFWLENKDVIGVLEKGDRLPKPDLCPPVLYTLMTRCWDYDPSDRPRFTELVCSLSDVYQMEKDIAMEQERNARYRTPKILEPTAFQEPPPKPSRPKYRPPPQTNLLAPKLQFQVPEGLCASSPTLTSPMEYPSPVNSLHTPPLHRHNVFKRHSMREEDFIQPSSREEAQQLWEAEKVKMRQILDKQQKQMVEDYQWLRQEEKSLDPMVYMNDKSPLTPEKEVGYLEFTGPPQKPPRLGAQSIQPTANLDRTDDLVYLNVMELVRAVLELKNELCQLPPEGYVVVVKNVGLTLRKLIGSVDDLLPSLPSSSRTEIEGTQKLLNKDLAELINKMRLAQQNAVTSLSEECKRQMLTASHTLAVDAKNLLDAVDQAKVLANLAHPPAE
Measles CPE: protection of cells from measles virus. Measles virus-infected cells, CPE protection, absorbance. AID 841. 140,000 compounds, 1.5% hits. protection (pct of control), % at 4 µM; in the data active = protection mostly above about 24%, no sharp cut-off; inactive = mostly below about 26%
hDAT+cocaine: modulates human dopamine transporter uptake under cocaine; Q01959; LLC-PK1 hDAT cells, [14C]-dopamine uptake with cocaine IC80; actives deviate in either direction; B-score at 10 µM; 110,000 compounds, 1.3% hits;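 active = Z score or B-score, a plate-position-corrected score, falls beyond the plate's 99.7% confidence bounds, in either direction; inactive = both scores lie inside the 99.7% bounds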;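 note: scored against the spread of the other compound wells on the same plate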
Phagocytosis inh: inhibitors of macrophage phagocytosis; J774A.1 macrophage IgG-bead phagocytosis, imaging; inhibition, % at 5 µM; 110,000 compounds, 0.07% hits; AID 1029;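 active = inhibition above the mean of the plate negative controls plus 5 SD, cut at about 13% in these data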;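 note: phagocytic index as fraction of beads internalized from green versus red external bead signal; plate controls were DMSO negative control for no effect and cytochalasin-D positive control for full effect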
Rev-RRE block: disrupts HIV-1 Rev binding to RRE RNA; P05866; Rev peptide-RRE RNA binding, FRET; inhibition, % at 8 µM; 97,000 compounds, 0.79% hits;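 active = inhibition above the screen-wide mean plus 3 SD, cut at about 35% in these data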;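 note: 0% = median DMSO wells and 100% = median Neomycin B control wells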
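Test system: Cy5-tagged RRE RNA duplex with fluorescein-tagged Rev peptide | Read-out: % inhibition of FRET ratio versus controls | Probe or stimulus: Labelled Rev peptide | Incubation: 5 min RNA-compound premix plus 15 min binding step, 25 °C | Technique: FRET fluorescence readout | Benchmarks: DMSO low control, neomycin B high control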
The depositor's hits bear a star.

For Cc1cc(Br)ccc1N1C(=O)CC(=O)NC1=O the results were Cav3 T inh 0.127, Pyk2 oligo antag 0.11, Measles CPE 38.3*, hDAT+cocaine -0.432 and Phagocytosis inh -0.4.
CN1C(=O)N(C)C(=O)C2(Cc3cc([N+](=O)[O-])ccc3N(C)C2c2ccccc2)C1=O (stereo unspecified) was read as Measles CPE 5.2 and Phagocytosis inh -4.4.
Screening C[C@@H]1O[C@@H](O[C@H]2C[C@@H](O)[C@]3(CO)[C@H]4[C@H](O)C[C@]5(C)[C@@H](C6COC(=O)C6)CC[C@]5(O)[C@@H]4CC[C@]3(O)C2)[C@H](O)[C@H](O)[C@H]1O (stereo partly specified) returned Cav3 T inh 0.128, Measles CPE 23.6 and hDAT+cocaine -6.38*.
`COc1cccc(-n2c(CN3CCN(C)CC3)nc3ccc([N+](=O)[O-])cc3c2=O)c1` gave Measles CPE 5.2 and Phagocytosis inh -8.3.
`Cc1c(C(=O)c2cccc3ccccc23)c2cccc3c2n1[C@H](CN1CCOCC1)CO3` gave hDAT+cocaine 0.75.
`N[C@@H](Cc1c[nH]c2ccccc12)c1nnc(SCc2ccc(F)cc2)o1` gave Cav3 T inh -0.614, Pyk2 oligo antag 0.29, Measles CPE 6.7, hDAT+cocaine 1.22, Phagocytosis inh 1.7 and Rev-RRE block 5.2.
Screening O=C(O)[C@H]1C[C@@H]1[C@H](NP(=O)(c1ccccc1)c1ccccc1)c1ccccc1 returned Cav3 T inh -1.57, Measles CPE 8.7 and hDAT+cocaine -0.06.
Screening O=C(Cc1ccc(Br)cc1)N1CCN(Cc2ccccc2)CC1 returned Cav3 T inh -0.551, Pyk2 oligo antag 1, Measles CPE 85.6*, hDAT+cocaine 0.0179, Phagocytosis inh 4.7 and Rev-RRE block 9.0.
CN(C)C(=O)Oc1cccc(-c2cn3cc(Cl)ccc3n2)c1 was read as Measles CPE 44.9* and Phagocytosis inh -2.9.
`O=C(CNC(=O)c1ccccc1)Nc1ccc(Br)cc1C(=O)c1ccccc1` gave Cav3 T inh -6.95*, Pyk2 oligo antag -0.62, Measles CPE 5.1, hDAT+cocaine 0.858, Phagocytosis inh 0.0 and Rev-RRE block 7.1.
Screening CCOC(=O)c1c(NC(=O)C(c2ccccc2)c2ccccc2)sc2c1C1CCN2CC1 returned Cav3 T inh -4.15*, Pyk2 oligo antag 0, Measles CPE 1.3, hDAT+cocaine 0.892 and Rev-RRE block 0.1.
Cn1cc(C(=O)N2CCC3(CC2)OCCO3)c2c3ccccc3n(C)c2c1=O was read as Cav3 T inh 1.09, Pyk2 oligo antag -1.84, Measles CPE 6.7, hDAT+cocaine 0.593, Phagocytosis inh 1.4 and Rev-RRE block 2.7.
COc1ccc(NC(=S)NC(NC(=O)CF)C(Cl)(Cl)Cl)c([N+](=O)[O-])c1 (stereo unspecified) was read as Measles CPE 19.7 and Phagocytosis inh -10.2.
For N[C@@H](Cc1c[nH]c2ccccc12)c1nnc(SCc2ccccc2)o1 the results were Cav3 T inh -0.931, Pyk2 oligo antag -0.25, Measles CPE 44.8*, hDAT+cocaine 3.16, Phagocytosis inh 1.9 and Rev-RRE block 0.2.
CN(C)CC1CSCCC1(O)c1ccc(C(F)(F)F)cc1 (stereo unspecified) was read as Pyk2 oligo antag -0.39, Measles CPE 16.0 and Phagocytosis inh -1.7.
For CC1C(c2cccs2)=[N+]([O-])C(C)(C(=O)c2ccc(Cl)cc2)N1O (stereo unspecified) the results were Cav3 T inh 0.0474, Pyk2 oligo antag -0.6, hDAT+cocaine 1.06 and Rev-RRE block 7.7.
Screening O=C(CNC(=O)OCc1ccccc1)Nc1ccc(Br)cc1C(=O)c1ccccc1 returned Cav3 T inh -5.89*, Pyk2 oligo antag -0.19, Measles CPE 33.3, hDAT+cocaine -0.8, Phagocytosis inh -3.7 and Rev-RRE block 6.0.
Cn1c2ccccc2c2c(C(=O)N3CCC4(CC3)OCCO4)cn(C3CCCCC3)c(=O)c21 was read as Cav3 T inh -5.05*, Pyk2 oligo antag -0.88, Measles CPE 7.7, hDAT+cocaine 0.56, Phagocytosis inh -0.6 and Rev-RRE block 9.0.
Screening COc1ccc(Br)cc1CN1CCN(C(=O)Cc2ccccc2)CC1 returned Cav3 T inh -0.474, Pyk2 oligo antag -0.44, Measles CPE 8.2, hDAT+cocaine 2.53, Phagocytosis inh 1.3 and Rev-RRE block -2.7.
COc1ccc(-c2cc(=O)c3c(OC)c(OC)c(OC)cc3o2)cc1 was read as Cav3 T inh 1.25 and hDAT+cocaine 4.69*.
For CNC(=O)OCCc1n(C)cc[n+]1C the results were Measles CPE 6.1.
Cc1cc(C)c2c(c1)-c1cc(C)nn1C(c1cccnc1)N2 (stereo unspecified) was read as Cav3 T inh -0.727 and hDAT+cocaine 0.0307.
COc1cccc(OC)c1C1=NCC(=O)Nc2c1oc1ccc(Br)cc21 was read as Cav3 T inh -4.24*, Measles CPE 8.2, hDAT+cocaine -0.997 and Phagocytosis inh -0.1.
C/C=C1\CN2[C@H]3C[C@@]45c6ccccc6N(C)[C@H]4[C@@H]2CC1C3[C@H]5O (stereo partly specified) was read as Cav3 T inh -4.6* and hDAT+cocaine 0.0692.
For COc1cc(C(O)CNC(C)C)cc(F)c1OC (stereo unspecified) the results were Cav3 T inh 0.685 and hDAT+cocaine 0.371.
For CC(=O)N(C)CC#CCN1CCCC(CO)C1 (stereo unspecified) the results were Cav3 T inh 0.575 and hDAT+cocaine -0.0253.
Screening O=C1CN=C(c2ccc(Br)cc2)c2oc3ccccc3c2N1 returned Cav3 T inh 0.917, Pyk2 oligo antag 0.75, Measles CPE 26.1, hDAT+cocaine -0.165, Phagocytosis inh -0.1 and Rev-RRE block 1.6.
Screening Cc1cccc(OP(=O)(Oc2ccccc2)OC(c2ccccc2)C(F)(F)F)c1 (stereo unspecified) returned Measles CPE 8.4 and Phagocytosis inh 2.0.
For N[C@@H](Cc1c[nH]c2ccccc12)c1nnc(SCc2ccc(Cl)cc2)o1 the results were Pyk2 oligo antag 0.66, Measles CPE 1.6, hDAT+cocaine -8.48*, Phagocytosis inh -0.8 and Rev-RRE block -0.8.
For CC[N+](CC)(CC)CC the results were Cav3 T inh 0.628 and hDAT+cocaine 0.899.
Screening O=C1CC(=O)N(c2ccc3c(c2)OCO3)C(=O)N1 returned Cav3 T inh 0.392, Pyk2 oligo antag 0.26, Measles CPE 1.2, hDAT+cocaine 0.145, Phagocytosis inh 0.6 and Rev-RRE block 15.5.
For CCOC(=O)C1=C(NC(=S)NC(=O)c2ccccc2)c2ccccc2CC12CCCC2 the results were Measles CPE 61.8* and Phagocytosis inh -10.2.
O=c1c2ccccc2nc(N2CCCC2)n1-c1ccc(Cl)cc1 was read as Cav3 T inh -4.58*, Pyk2 oligo antag -0.29, Measles CPE 27.3, hDAT+cocaine -0.0992 and Rev-RRE block 7.8.
